Results on 95 compounds are retold here after ChEMBL document CHEMBL4513216, “Probing the Open Global Health Chemical Diversity Library for Multistage-Active Starting Points for Next-Generation Antimalarials” (ACS Infect Dis, 2020).

The structures appear in SMILES notation.

This data set can be described thus: Toxicity liver stage against HepG2, at 10uM. Also noted: test concentration 10 uM, cell line HepG2-A16-CD81EGFP. The format is cell-based. To be noted: human, HepG2-A16-CD81EGFP cells; read-out: INHIBITION
In outline:
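Uninfected HepG2-A16-CD81EGFP cells, 3 × 10^3 per well, 1536-well, plated on prespotted compound at 10 μM final, parasite-free screening media added to match infected plates; puromycin 10 μM positive, DMSO 0.5% negative; run in parallel with 48 h PbLuc assay at 37 °C, 5% CO2; viability by CellTiter-Glo luminescence, normalized to controls.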
In the case of `Cc1cccc(N2CCN(Cc3nc(CC4CC4)no3)CC2)n1`, the cytotoxicity at 10 µM is -10.1%.

Turning to `Cc1ccc2nc3n(c2c1)[C@@H](CNC(=O)c1ccncc1)COC3`, the cytotoxicity at 10 µM was -3.61%.

Turning to `CC(C)NC(=O)c1nc(COc2ccc3c(c2)OCO3)no1`, the cytotoxicity at 10 µM was -1.11%.

Regarding `Cc1cccc(NC(=O)C2(n3cnnn3)CCCCC2)n1`, the cytotoxicity at 10 µM was -1.05%.

As for `CCC(CNC(C)=O)(OC)c1ccccc1` (stereo not given), the cytotoxicity at 10 µM was determined as 1.97%.

Take `Cc1nc(COCc2cnc3n2CCN(C(=O)C2CC2)C3C)cs1` (stereo not given): the cytotoxicity at 10 µM came to 11.4%.

As for `Cc1nnc(N2CCCC3(CN(c4cccc(F)c4)CCO3)C2)o1` (stereo not given), the cytotoxicity at 10 µM stood at 0.777%.

In the case of `CCC1=N[C@@]2(CC[C@@H]3CN(S(=O)(=O)CC)C[C@@H]32)C(=O)N1CCOC`, the cytotoxicity at 10 µM is -0.211%.

Turning to `CSc1nc2cc(C)n(CC(=O)N3CCCC3)c2c(=O)n1CC(C)C`, the cytotoxicity at 10 µM was 3.64%.

For the compound `CCCn1[nH]c(CNc2ccccc2)nc1=O`, the cytotoxicity at 10 µM came to 9.98%.

Turning to `NC(=O)C1CCN(C(=O)CCn2ccc3ccc(F)cc32)CC1`, the cytotoxicity at 10 µM was -6.83%.

Consider `COCCNC(=O)c1cc2c(s1)CCN2C(=O)c1ccccc1`, for which the cytotoxicity at 10 µM was -12.9%.

As to `CCn1ccc(CNC(=O)c2cc(OC)cc(OC)c2)n1`, the cytotoxicity at 10 µM was 8.66%.

In the case of `CN(C)C(=O)CN1CCCC(c2nccnc2-c2cccc(Cl)c2)C1` (stereo not given), the cytotoxicity at 10 µM was 4.21%.

With `Cc1nc2cc(C3CCOCC3)nn2c(NCC2COCCO2)c1C` (stereo not given), the cytotoxicity at 10 µM came out at 0.135%.

Turning to `Cc1noc(C)c1-c1cccc(C2CCN(S(=O)(=O)N(C)C)CC2)n1`, the cytotoxicity at 10 µM was 8.18%.

Take `CC(=O)N1CCCCC[C@@H]2[C@@H]1[C@H](c1cccc(F)c1)CN2CCC(N)=O`: the cytotoxicity at 10 µM was -1.08%.

In the case of `COC(=O)[C@H]1CN(C(=O)c2cscn2)C[C@@H]1c1ccc(F)cc1`, the cytotoxicity at 10 µM is -26.3%.

`Cc1cc(CN2CCC(C3Nc4ccccc4S(=O)(=O)N3)CC2)oc1C` (stereo not given): the cytotoxicity at 10 µM was determined as 4.22%.

With `Cn1nc(C2CN(C(=O)c3cccnc3)C2)c2nccnc21`, the cytotoxicity at 10 µM was -21.7%.

In the case of `O=C(CCc1ccccc1)N1CCCC(c2n[nH]c3nccnc23)C1` (stereo not given), the cytotoxicity at 10 µM turned out to be 20.9%.

Consider `NC(=O)C1(c2cnccn2)CCCN1Cc1cc2ccccc2o1` (stereo not given), for which the cytotoxicity at 10 µM was -1.19%.

For `COc1ccccc1-c1nc(C(=O)N2CCOCC2)n2ccncc12`, the cytotoxicity at 10 µM is 11.9%.

Take `CS(=O)(=O)N1CC2(CCN(C3CCCCC3)CC2)Cc2ccccc21`: the cytotoxicity at 10 µM came to 4.92%.

On to `COc1ccc(SC(C)C(=O)N2CCC(O)CC2)cc1` (stereo not given), for which the cytotoxicity at 10 µM was determined as 0.887%.

Turning to `Cc1ccc(C(C)NC(=O)CCc2cnn(C)c2)cc1F` (stereo not given), the cytotoxicity at 10 µM is -0.348%.

Regarding `CC(C)C1CCC(N2CCN(CCS(C)(=O)=O)CC2)CC1` (stereo not given), the cytotoxicity at 10 µM came to 7.23%.

With `CC1CCCCN1C(=O)c1ccc2c(c1)OCCCO2` (stereo not given), the cytotoxicity at 10 µM was found to be 9.62%.

Take `CNS(=O)(=O)c1cccc(C(C)NCc2ccncc2)c1` (stereo not given): the cytotoxicity at 10 µM is -2.53%.

Take `O=C(O)c1ccn(-c2ccccc2NS(=O)(=O)c2cccc(Cl)c2F)n1`: the cytotoxicity at 10 µM is -3.36%.

For `Cc1ccc(C2COCCN2C(=O)c2cccc(N(C)C)c2)o1` (stereo not given), the cytotoxicity at 10 µM stood at 8.99%.

For `Cc1ccn(-c2ccccc2NCc2cccnc2)n1`, the cytotoxicity at 10 µM was found to be 0.508%.

On to `Cc1cc(C)n(C2CN(CC(=O)N(C)Cc3cnn(C)c3)C2)n1`, for which the cytotoxicity at 10 µM is -5.85%.

In the case of `NC(=O)C(CNC(=O)Cc1ccsc1)Cc1ccc(F)cc1` (stereo not given), the cytotoxicity at 10 µM came out at 9.21%.

Turning to `Cn1cc(CCNC(=O)N2CCCC(Cc3nccn3C)C2)cn1` (stereo not given), the cytotoxicity at 10 µM was -4.52%.

Regarding `Cc1cc(C)c(CNC(=O)C2COc3ccccc3C2)c(=O)[nH]1` (stereo not given), the cytotoxicity at 10 µM is -0.102%.

As to `CNC(=O)CN1CCC(OCC2CCCO2)CC1` (stereo not given), the cytotoxicity at 10 µM was 1.99%.

Turning to `CN(CCCc1cc(-c2ccc(F)cc2)n[nH]1)C(=O)CCn1cncn1`, the cytotoxicity at 10 µM was -137%.

`CC1CCN(C(=O)CN2CCC(c3n[nH]c(C4CC4)n3)CC2)CC1`: the cytotoxicity at 10 µM was -0.297%.

For `CC(C)CN1Cc2cccc(NC(=O)Cc3ccon3)c2C1`, the cytotoxicity at 10 µM is 4.86%.

Consider `CS(=O)(=O)CCOCCNc1cncc(Br)c1`, for which the cytotoxicity at 10 µM was found to be 1.83%.

Turning to `Cc1cc(CC(=O)NC2CCCN(Cc3ccccc3)C2=O)n[nH]1` (stereo not given), the cytotoxicity at 10 µM was determined as 3.5%.

As for `CCc1nc(CN2CCN(C(=O)COCc3ccccc3)CC2)no1`, the cytotoxicity at 10 µM worked out at 2.41%.

`Cn1cnc(S(=O)(=O)N2CCN(Cc3ccco3)CC2)c1Cl`: the cytotoxicity at 10 µM is -3.85%.

For the compound `COC[C@@]12CCC[C@@H]1CN(C(=O)COC1CCCC1)C2`, the cytotoxicity at 10 µM turned out to be 4.35%.

For the compound `CO[C@H]1CC[C@H]2[C@H]1OCCN2C(=O)CC1=CCCCC1`, the cytotoxicity at 10 µM came to 5.28%.

For `O=C(c1cscn1)N1CCN2C[C@H](OCc3cccnc3)C[C@H]2C1`, the cytotoxicity at 10 µM was -7.62%.

`O=C(c1cn(CCN2CCCCC2)nn1)N1CCCCO1`: the cytotoxicity at 10 µM is -4.55%.

On to `COc1ccc(/C=C/CN2CCCC3(C2)CN(C)C(=O)O3)cc1` (stereo not given), for which the cytotoxicity at 10 µM is -2.67%.

Turning to `CCCN1CCN(C(=O)c2ccc3nc(C)oc3c2)[C@H]2CS(=O)(=O)C[C@H]21`, the cytotoxicity at 10 µM is -23.2%.

Turning to `CCC[C@@H]1CN(C(=O)c2c(F)ccc(OC)c2F)C[C@H]1C(=O)O`, the cytotoxicity at 10 µM stood at 0.542%.

As to `CN1CCC(N(CCc2ccccc2)C(=O)c2cc[nH]c2)CC1`, the cytotoxicity at 10 µM was -1.14%.

As for `Cc1ccc(CN(C)C(=O)C(C)n2ccnc2C(C)C)o1` (stereo not given), the cytotoxicity at 10 µM was found to be 5.99%.

For `Cc1ncc(C)c(N2Cc3cnn(Cc4ccc(F)cc4)c3C2)n1`, the cytotoxicity at 10 µM stood at 3.3%.

For `CCCc1nnc2sc(C3CCS(=O)(=O)CC3)nn12`, the cytotoxicity at 10 µM came out at 1.4%.

In the case of `O=c1cc(N2CCNCC2)cnn1CCc1ccc(F)cc1`, the cytotoxicity at 10 µM is -8.76%.

As for `Cc1cccc(-n2nc(CC(C)C)nc2CCn2ccc(=O)[nH]c2=O)c1`, the cytotoxicity at 10 µM was -3.7%.

Regarding `CCS(=O)(=O)N1CC[C@@H]2[C@@H](CCC(=O)N2CCc2ccccc2)C1`, the cytotoxicity at 10 µM was 0.86%.

In the case of `Cc1cccc(-n2nc(CC(C)C)nc2CCCC(N)=O)c1`, the cytotoxicity at 10 µM came out at 3.4%.

As to `COc1ccc([C@@H]2CN(Cc3ccncc3)C[C@H]2N(C)C)cc1`, the cytotoxicity at 10 µM is -2.52%.

Turning to `Cc1cc(C)c2[nH]c(CN3CCCC(N4CCOCC4)C3)cc(=O)c2c1` (stereo not given), the cytotoxicity at 10 µM was -1.78%.

Regarding `COc1ccc(-c2noc(Cn3cc4c(n3)CCC4)n2)c(OC)c1OC`, the cytotoxicity at 10 µM is 4.7%.

As to `CN(C)C(C(=O)N1CCSCC1)c1ccccc1F` (stereo not given), the cytotoxicity at 10 µM stood at 0.32%.

`Cc1nn(C)c2nc(N(Cc3ccccc3)CC3CCCO3)sc12` (stereo not given): the cytotoxicity at 10 µM worked out at 8.15%.

In the case of `COCCN1CCN(C(=O)c2ccc(COC)o2)[C@H]2CS(=O)(=O)C[C@H]21`, the cytotoxicity at 10 µM was -6.15%.

For the compound `N#Cc1cccc(N2CCOC3(CNCCOC3)C2)n1` (stereo not given), the cytotoxicity at 10 µM amounted to 2.61%.

In the case of `CC(C)c1nccc(CN2CCC(O)(CN3CCCCC3)C2)n1` (stereo not given), the cytotoxicity at 10 µM was -1.95%.

`CC(C)c1cc(N(C)Cc2cc(C3CC3)on2)n2nccc2n1`: the cytotoxicity at 10 µM was determined as 4.28%.

Turning to `CO[C@@]1(C)C[C@@H](O)C12CCN(C(=O)C1(c3ccccc3F)CC1)CC2`, the cytotoxicity at 10 µM came out at 3.47%.

For `CCC(NC(=O)C(C)(C)C)c1ccccc1C` (stereo not given), the cytotoxicity at 10 µM was 2.3%.

On to `Cc1nc(N[C@H]2COC[C@@H]2N2CCCC2)c2cnn(C)c2n1`, for which the cytotoxicity at 10 µM is -1.42%.

In the case of `COc1ccc(C(C(=O)O)N2CCCN(C3CCCCC3)CC2)cn1` (stereo not given), the cytotoxicity at 10 µM is 13.3%.

As for `CNCC(=O)N1CCCC(c2cccc(Nc3nc(C)cc(C)n3)n2)C1` (stereo not given), the cytotoxicity at 10 µM was -5.07%.

In the case of `Cc1cnccc1CN1C[C@@H](O)[C@H](Oc2cccc(F)c2)C1`, the cytotoxicity at 10 µM was found to be 2.21%.

As for `Cc1ccccc1-c1cncc(C2CCN(C(C)C)CC2)n1`, the cytotoxicity at 10 µM was determined as 1.2%.

Turning to `CC(NC(=O)NCCCn1cncn1)c1ccncc1` (stereo not given), the cytotoxicity at 10 µM is -15.9%.

As to `Cc1cccc(OCCN2CCN(Cc3cnn(CCO)c3)CC2)c1`, the cytotoxicity at 10 µM was -5.16%.

For the compound `O=C(O)c1ccc(F)c(S(=O)(=O)N2CCOc3ccccc32)c1`, the cytotoxicity at 10 µM is -4.28%.

In the case of `CC(C)n1ccnc1CN1CCCN(C(=O)c2ncccc2O)CC1`, the cytotoxicity at 10 µM was -3.45%.

For `CC(C)Cc1noc(CN2CCN(S(C)(=O)=O)CC2)n1`, the cytotoxicity at 10 µM amounted to 5.51%.

`CNS(=O)(=O)c1ccc(C(=O)NCCNc2ncccn2)cc1`: the cytotoxicity at 10 µM is -5.95%.

Turning to `CC(C)c1noc(CCC(=O)NCC2CCS(=O)(=O)C2)n1` (stereo not given), the cytotoxicity at 10 µM worked out at 5.7%.

Take `CN(C)CC1CN(Cc2coc(-c3cccs3)n2)CCO1` (stereo not given): the cytotoxicity at 10 µM was determined as 4.48%.

On to `CNc1snc(C)c1C(=O)N1CCCC(n2nc(C)cc2C)C1` (stereo not given), for which the cytotoxicity at 10 µM is -2.74%.

Turning to `CCn1cc(NC(=O)NCc2ccc3c(c2)OCCO3)cn1`, the cytotoxicity at 10 µM was -7.71%.

`Cc1ccc(-c2ccccc2CC2CNCCNC2=O)c(C)c1` (stereo not given): the cytotoxicity at 10 µM is -1.18%.

Turning to `Cc1cccc(CN2CC[C@H]3OCC[C@@]3(C(=O)N3CCCO3)C2)n1`, the cytotoxicity at 10 µM came out at 0.886%.

On to `O=C1COC2(CCN(Cc3nccs3)CC2)CN1CC1CC1`, for which the cytotoxicity at 10 µM came to 4.38%.

With `Cn1cnc2c(N3CCCC3)nc(C3CCNCC3)cc21`, the cytotoxicity at 10 µM was -9.74%.

Turning to `CCOCC1CN(Cc2ccc(OC)cc2)Cc2nn(CC3CC3)cc21` (stereo not given), the cytotoxicity at 10 µM was found to be 18%.

On to `O=C(c1cnccn1)N1CCc2ncnc(-c3cccnc3)c2CC1`, for which the cytotoxicity at 10 µM was -3.8%.

For `CN(C)[C@@H]1CCN(S(=O)(=O)c2cn(C)cn2)[C@H]1Cc1cccnc1`, the cytotoxicity at 10 µM came out at 9.79%.

Turning to `CCc1ncnc2c1CCN(CCOC)CC2`, the cytotoxicity at 10 µM turned out to be 5.19%.

On to `CNC(=O)[C@H]1C[C@H]2OCC[C@H]2N(Cc2ccc(F)cc2)C1`, for which the cytotoxicity at 10 µM turned out to be 3.42%.

For the compound `O=C(Nc1ccccc1)N1C[C@@H]2CC[C@H]1CN(Cc1ccccc1)C2`, the cytotoxicity at 10 µM came out at 1.93%.
